TCR-CD3 inh: blocks the human TCR-CD3 interaction | TAMRA-labeled TCR probe fluorescence, biochemical | inhibition, % at 9.4 µM | 360,000 compounds, 0.37% hits | AID 651800;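 also: recombinant mutant TCR 2C K166C tagged with TAMRA read by polarization; 0% = receptor in buffer alone and 100% = receptor with positive control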
SIAE primary: blocks human sialic acid acetylesterase; Q9HAT2; inhibition, % at 9.66 µM; 370,000 compounds, 0.69% hits; SIAE FP-Rh probe binding, fluorescence polarization;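 active = inhibition above a cutoff: mean of compounds within the control limits plus 3 SD of those, cut at about 17% in these data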;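 also: 0% = plate median of compound wells and 100% = probe without SIAE protein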
HTRA1 inhibitor: inhibitors of human serine peptidase HTRA1; Q92743; recombinant HTRA1, FP-rhodamine activity-based probe, fluorescence polarization; inhibition, % at 5.96 µM; 340,000 compounds, 0.5% hits; in the data active = inhibition above about 36%;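 also: 0% = enzyme with DMSO and 100% = wells lacking enzyme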
Target sequence (Q92743 whole entry, looked up): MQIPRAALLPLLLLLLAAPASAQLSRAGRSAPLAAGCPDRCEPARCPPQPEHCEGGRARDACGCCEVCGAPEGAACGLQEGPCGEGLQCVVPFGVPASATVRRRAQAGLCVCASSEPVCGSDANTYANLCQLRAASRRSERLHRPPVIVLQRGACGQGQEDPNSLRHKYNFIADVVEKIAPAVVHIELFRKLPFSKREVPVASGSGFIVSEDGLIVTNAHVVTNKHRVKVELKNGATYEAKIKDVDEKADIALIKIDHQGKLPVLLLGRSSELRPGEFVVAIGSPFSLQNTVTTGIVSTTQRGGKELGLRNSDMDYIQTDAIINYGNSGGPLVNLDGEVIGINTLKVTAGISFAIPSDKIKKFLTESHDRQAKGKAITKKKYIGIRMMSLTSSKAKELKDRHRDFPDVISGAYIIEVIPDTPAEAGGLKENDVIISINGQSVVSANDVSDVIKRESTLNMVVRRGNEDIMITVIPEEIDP
Fam108B inh: blocks mouse Fam108B hydrolase in RBBP9 counter-screen. 300,000 compounds, 0.33% hits. recombinant Fam108B, FP-Rh probe fluorescence polarization. AID 1947. inhibition, % at 9.51 µM;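 active = inhibition above the screen mean inhibition plus 3 SD, computed separately per campaign, cut at about 18% in these data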;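 also: inhibitors lower polarization as less probe binds the enzyme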
ABHD4 inh: ABHD4 (mouse) inhibition, primary FP screen. 370,000 compounds, 0.54% hits. inhibition, % at 8.92 µM. Q8VD66. purified mABHD4, FP-Rh probe fluorescence polarization;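 active = inhibition exceeding the mean over every tested compound plus 3 SD, cut at about 30% in these data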;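 also: 0% = plate median of compound wells and 100% = S159A mutant with DMSO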
Target sequence (Q8VD66 whole entry, looked up): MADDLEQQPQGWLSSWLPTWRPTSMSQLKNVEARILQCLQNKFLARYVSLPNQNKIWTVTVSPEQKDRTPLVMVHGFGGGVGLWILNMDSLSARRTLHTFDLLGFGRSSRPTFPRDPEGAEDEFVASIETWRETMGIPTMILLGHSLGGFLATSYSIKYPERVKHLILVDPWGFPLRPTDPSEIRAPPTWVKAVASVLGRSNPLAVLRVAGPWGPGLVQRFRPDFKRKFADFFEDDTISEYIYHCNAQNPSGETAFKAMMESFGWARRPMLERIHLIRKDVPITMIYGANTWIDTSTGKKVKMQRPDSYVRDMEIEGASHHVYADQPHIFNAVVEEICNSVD
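System: mouse ABHD4 enzyme, wild type / Medium: HEPES pH 7.0, NaCl, Pluronic buffer / Reagent: FP-Rh activity-based fluorescent probe / Control set: S159A mutant high control, sample median low control / Detection: fluorescence polarization with parallel and perpendicular emission, 525/598 nm / Schedule: 45 min + 60 min at 25 °C / Compound dosing: 8.92 µM, single dose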
PME-1 primary: PME-1 (human) inhibition; inhibition, % at 5.9 µM; recombinant PME-1, FP-Rh probe fluorescence polarization; AID 2130; 320,000 compounds, 0.53% hits; Q9Y570;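 active = inhibition above the campaign mean of all compounds plus 3 SD, cut at about 26% in these data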;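 also: competitive labeling of PME-1 active site by serine hydrolase directed probe; 0% = PME-1 with DMSO and 100% = wells lacking PME-1 enzyme; inhibitors block probe labeling so polarization falls and inhibition rises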
HTRA1 conf: confirmation of human HTRA1 inhibitors; shares compounds with HTRA1 inhibitor; recombinant HTRA1, FP-rhodamine activity-based probe, fluorescence polarization; inhibition, % at 5.96 µM; 1,600 compounds, 66% hits;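 active = mean inhibition over three repeats above a set limit taken from the earlier primary screen, cut at about 37% in these data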;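 also: 0% = HTRA1 with DMSO and 100% = wells lacking HTRA1; inhibitors block probe binding so polarization drops and inhibition rises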
BSA TAMRA ctr: counter-screen for TCR-CD3 interaction inhibitors: BSA probe; shares compounds with TCR-CD3 inh; TAMRA-labeled BSA probe fluorescence counterscreen; inhibition, % at 9.4 µM; 1,200 compounds, 10% hits; AID 652035; in the data active = inhibition above about 23%;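 also: 0% = buffer low control and 100% = reference high control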
TCR-CD3 inh conf: confirmation of human TCR-CD3 interaction inhibitors; inhibition, % at 9.4 µM; shares compounds with TCR-CD3 inh; 1,200 compounds, 48% hits; TAMRA-labeled TCR probe fluorescence binding assay
ABHD4 confirm: confirmation of mouse ABHD4 inhibitors; shares compounds with ABHD4 inh; purified mABHD4, FP-Rh probe fluorescence polarization; inhibition, % at 8.92 µM; AID 720658; 1,800 compounds, 55% hits;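 active = mean inhibition across replicates above the hit cutoff set in the primary screen, cut at about 30% in these data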;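 also: 0% = wild-type ABHD4 with DMSO and 100% = catalytically dead S159A mutant with DMSO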
SIAE inh conf: confirmation of human SIAE inhibitors; 2,300 compounds, 13% hits; SIAE FP-Rh activity-based probe, fluorescence polarization; inhibition, % at 9.66 µM; AID 1117263; shares compounds with SIAE primary;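 active = mean inhibition of the replicates above the hit cutoff set in the primary screen, cut at about 17% in these data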;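 also: 0% = SIAE with DMSO and probe and 100% = probe without SIAE; inhibitors lower polarization as more probe stays unbound to SIAE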
* hit, by the source's call; . = not tested or not shown. A selection: hits, their analogues and other compounds. The true share with any hit is near 1.8%. Rule as the data show it, unless noted: active = inhibition above about 19%; inactive = the rest.

SMILES | TCR-CD3 inh | SIAE primary | HTRA1 inhibitor | Fam108B inh | ABHD4 inh | PME-1 primary | HTRA1 conf | ABHD4 confirm | SIAE inh conf | others
COC(=O)CCCC1=CC2=CC(=O)C(C)(OC(=O)c3cccs3)C(=O)C2=CN1CCc1c[nH]c2ccccc12 (configuration not stated) | 6.4 | 10.5 | 28.6 | -0.6 | 11.7 | 15.6 | . | . | .
c1cc2c3c(cccc3c1)NC1(CCCCCC1)N2 | 3.6 | 18.9* | 39.2* | 3.1 | 17.4 | 1.8 | 51.2* | . | 1.5
COC(=O)c1cc(-c2cccc(OC(F)(F)F)c2)c(=O)n2c1CCC2 | . | -2.8 | . | . | -4.4 | . | . | . | .
CC(C)(C)N/N=C/c1cc(Cl)cc([N+](=O)[O-])c1O | 1.4 | 7.7 | 19.5 | 4.8 | 23.8 | 1.4 | . | . | .
CC(=O)c1c(C)[nH]c(C(=O)Nc2nc(-c3ccc(-c4ccccc4)cc3)cs2)c1C | 3.4 | -88.6 | -19.9 | 14.0 | -3.5 | -39.0 | . | . | .
CN(C)c1ccc(N/C=C/C(=O)C(C)(C)C)cc1 | 13.5 | 17.4* | 58.5* | 6.1 | 25.7 | 5.6 | 4.0 | . | -3.3
COCC(=O)N1CCC(C(=O)NCC2COc3ccccc3O2)CC1 (configuration not stated) | . | 0.5 | . | . | 5.8 | . | . | . | .
O=C(O)/C=C\C(=O)Nc1ccc(N2CCN(c3cccc(Cl)c3)CC2)cc1 | 21.0* | 25.5* | 52.2* | 0.3 | 41.7* | 7.1 | 40.2* | 20.8 | 1.5 | BSA TAMRA ctr=0.3;TCR-CD3 inh conf=3.8
CC(=O)c1coc2c1cc(O)c1ccccc12 | 4.6 | 3.9 | 12.8 | 1.9 | 9.7 | 0.1 | . | . | .
COc1ccccc1N1CCN(Cc2cc(Br)c(O)c3ncccc23)CC1 | 3.2 | 28.8* | 55.4* | 7.1 | 22.0 | 8.3 | 82.4* | . | 22.3*
CCOc1ccc(-n2c(SCC(=O)c3ccccc3Cl)nnc2-c2ccncc2)cc1 | . | 4.4 | . | . | -8.7 | . | . | . | .
CCN1CCCCC(NC(=O)c2cc(OC)c(OC)c(OC)c2)C1=O (configuration not stated) | . | -1.5 | . | . | -4.5 | . | . | . | .
Oc1ccc(C2=Nn3c(nnc3-c3ccco3)SC2)cc1O | 22.2* | 29.9* | 43.5* | 16.0 | 43.5* | -1.7 | 34.3 | 39.8* | 16.9
Cc1ccc(-c2cc(-c3nnc(SCC(=O)Nc4ccccc4-c4ccccc4)n3N)[nH]n2)cc1 | . | -6.9 | . | . | -4.5 | . | . | . | .
CCOC(=O)N1C(=O)C[C@](Sc2ccc(OC)cc2)(C(=O)N2CCN(C(C)=O)CC2)[C@H]1c1ccc(OC)cc1 | . | 5.3 | . | . | 3.7 | . | . | . | .
CCCCC(=O)NC(c1ccc(N(CC)CC)cc1)c1ccc2cccnc2c1O (configuration not stated) | -7.8 | 17.7* | 59.8* | -0.7 | 14.3 | -2.7 | 66.4* | . | 14.6
Cc1ccccc1C(=O)Nc1cccc(C(=O)N/N=C/c2cc(Cl)cc([N+](=O)[O-])c2O)c1 | 45.4* | 27.9* | 41.9* | 8.8 | 36.6* | 9.9 | 49.9* | 48.8* | 1.7 | BSA TAMRA ctr=-6.3;TCR-CD3 inh conf=55.7*
CCOc1ccc(NC(=O)NNC(=O)c2ccc3ccccc3c2O)cc1 | 31.5* | 20.6* | 17.6 | 5.3 | 27.5 | 9.8 | . | . | 2.2 | BSA TAMRA ctr=-8.3;TCR-CD3 inh conf=22.7*
CN(C(=O)[C@@H](C1CC1)[C@@H](O)c1ccc2ccccc2c1)c1ccccc1 | . | -1.3 | . | . | -5.9 | . | . | . | .
Cc1cc(C)cc(C(=O)OCCCN(C)C2CN(Cc3cn(Cc4ccccc4C(F)(F)F)nn3)S(=O)(=O)C2)c1 (configuration not stated) | . | -5.4 | . | . | -0.8 | . | . | . | .
COC(=O)c1cc2c(-c3ccccc3)cc3ccccn3c-2c1C(=O)OC | 2.0 | -5.2 | 11.2 | 9.2 | 14.8 | 5.7 | . | . | .
COc1ccc(N)c2c1C(=O)c1ccccc1C2=O | 3.6 | 20.5* | 37.9* | 12.3 | 43.5* | 18.0 | 34.2 | 1.3 | 11.9
COc1ccc(OC)c(N)c1 | 22.8* | 28.2* | 65.9* | 9.1 | 41.3* | 14.8 | 25.4 | 24.4 | 14.1 | BSA TAMRA ctr=21.8;TCR-CD3 inh conf=18.4
O=C(CN1CCCC1)NC(c1ccccc1)c1ccccc1 | 6.6 | 15.9 | -6.0 | 0.6 | 11.9 | 3.0 | . | . | .
Oc1ccc(Cl)c2cccnc12 | 30.1* | 4.4 | 64.4* | . | 8.9 | . | 75.5* | . | . | BSA TAMRA ctr=-2.8;TCR-CD3 inh conf=1.1
SMILES | TCR-CD3 inh | SIAE primary | HTRA1 inhibitor | Fam108B inh | ABHD4 inh | PME-1 primary | HTRA1 conf | ABHD4 confirm | SIAE inh conf | others
C[C@H]1[C@@H](NC(=O)Cc2ccsc2)CC[C@@]23CCCN2C(=O)CCC[C@@H]13 | . | -2.7 | . | . | -0.3 | . | . | . | .
COc1cccc2sc(Nc3nnc(-c4ccccc4Cl)o3)nc12 | 3.0 | -9.0 | 8.5 | 4.9 | 2.4 | 22.3 | . | . | .
N[C@H](C(=O)Nc1ccc(Cl)cc1C(=O)c1ccc[nH]1)c1ccccc1 | . | -1.7 | . | . | -2.3 | . | . | . | .
O=C1C=CC2=C3c4cc(O)c(O)cc4CC3(O)COC2=C1O (configuration not stated) | 88.3* | 27.9* | 44.7* | . | 25.5 | . | 43.6* | . | 4.0 | BSA TAMRA ctr=12.3;TCR-CD3 inh conf=93.0*
C/C(=N\NC(=O)c1cc(O)ccc1O)c1cccc(NC(=O)c2ccc(Cl)cc2)c1 | 45.8* | 25.9* | 43.9* | 11.1 | 56.9* | 8.6 | 16.7 | 42.1* | 10.2 | BSA TAMRA ctr=-17.3;TCR-CD3 inh conf=9.2
O=C(N/N=C/c1ccc(O)c(O)c1)c1cc(-c2ccccc2)nc2ccccc12 | 11.0 | 19.5* | 62.6* | 10.8 | 21.7 | 11.8 | 75.7* | . | -12.6
CC(C)C(=O)NC(c1cccc([N+](=O)[O-])c1)c1ccc2cccnc2c1O (configuration not stated) | 0.1 | 22.5* | 44.1* | -3.0 | 10.7 | 1.0 | 46.1* | . | 10.5
N#C/C(=C\c1ccc(O)c(O)c1)C(=O)Nc1cccc2ncccc12 | 72.1* | 29.1* | 52.0* | 13.4 | 27.9 | 28.5* | 39.3* | . | 0.0 | BSA TAMRA ctr=-21.2;TCR-CD3 inh conf=60.1*
COc1ccc2nc3cc(Cl)ccc3c(Nc3cc(C(C)C)c(O)cc3C)c2c1 | -9.2 | 29.4* | 37.8* | 16.2 | 39.6* | 25.8 | 28.9 | 50.6* | 14.4
CC(/C=C1\SC(=S)N(CCC(=O)Nc2ccc(O)cc2)C1=O)=C\c1ccccc1 | 1.9 | -17.1 | -24.2 | -8.4 | -59.3 | -9.4 | . | . | .

Assay outcomes (PubChem)
